From ChEMBL document CHEMBL3351507, “11H-Pyrido[3',2':4,5]pyrrolo[3,2-c]cinnoline and pyrido[3',2':4,5]pyrrolo[1,2-c][1,2,3]benzotriazine: two new ring systems with antitumor activity” (2014)
Activity calls are given as the source filed them. No cut-off for these calls is given here.

What was measured:
K562 = assay: Cytotoxicity against human K562 cells assessed as growth inhibition after 72 hrs by MTT assay; type: functional; conditions: K562, 72 h
HOP-62 = assay: Cytotoxicity against human HOP62 cells assessed as growth inhibition after 72 hrs by MTT assay; type: functional; conditions: HOP-62, 72 h
NCI-H23 = assay: Cytotoxicity against human NCI-H23 cells assessed as growth inhibition after 72 hrs by MTT assay; type: functional; conditions: NCI-H23, 72 h
NCI-H522 = assay: Cytotoxicity against human NCI-H522 cells assessed as growth inhibition after 72 hrs by MTT assay; type: functional; conditions: NCI-H522, 72 h
Method in brief: (§1)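 NCI 60-cell-line panel screen. Compounds were tested at 5 concentrations in 10-fold dilution (10^-4 to 10^-8 M) across the full panel. GI50 was taken as the molar concentration giving 50% inhibition of net cell growth.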

HCC 2998 = assay: Cytotoxicity against human HCC2998 cells assessed as growth inhibition after 72 hrs by MTT assay; type: functional; conditions: HCC 2998, 72 h
[1] = Cytotoxicity against human UACC62 cells assessed as growth inhibition after 72 hrs by MTT assay; type: functional; conditions: UACC-62, 72 h; method in brief: as §1
[2] = Cytotoxicity against human OVCAR3 cells assessed as growth inhibition after 72 hrs by MTT assay; type: functional; conditions: OVCAR-3, 72 h; method in brief: as §1
[3] = Cytotoxicity against human OVCAR4 cells assessed as growth inhibition after 72 hrs by MTT assay; type: functional; conditions: OVCAR-4, 72 h; method in brief: as §1
[4] = Cytotoxicity against human OVCAR5 cells assessed as growth inhibition after 72 hrs by MTT assay; type: functional; conditions: OVCAR-5, 72 h; method in brief: as §1
ACHN = assay: Cytotoxicity against human ACHN cells assessed as growth inhibition after 72 hrs by MTT assay; type: functional
Jurkat [5] = assay: Cytotoxicity against human Jurkat cells assessed as growth inhibition after 72 hrs by MTT assay; type: functional
Method in brief: (§2)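 Cells were grown in medium with 10% heat-inactivated FBS plus penicillin/streptomycin: RPMI-1640 for Jurkat and CEM, DMEM for A-431, HAM's F12 for LoVo. The doxorubicin-resistant LoVo subclone was kept with 0.1 µg/mL doxorubicin. Cells were seeded at 5x10^3 per well and pre-incubated 24 h at 37 °C.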

CCRF-CEM = assay: Cytotoxicity against human CEM cells assessed as growth inhibition after 72 hrs by MTT assay; type: functional; method in brief: as §2
LoVo [6] = assay: Cytotoxicity against human LoVo cells assessed as growth inhibition after 72 hrs by MTT assay; type: functional; method in brief: as §2
LoVo [7] = assay: Anticlonogenic activity against human LoVo cells assessed as inhibition of colony formation of cells incubated for 24 hrs followed by compound washout measured after 1 to 2 weeks by crystal violet staining-based assay; type: functional, cell-based
Method in brief: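 LoVo cells were plated at 1000 per well in six-well plates and exposed to compound at different concentrations for 24 h. Medium was then replaced, with fresh medium every 2–3 days, until colonies formed (1–2 weeks). Colony number is given as a percentage of untreated cells (100%), as mean ± SEM of 3 independent experiments.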

Jurkat [8] = assay: Cell cycle arrest in human Jurkat cells assessed as accumulation at S phase at 0.5 uM after 24 hrs by propidium iodide staining-based flow cytometry (reference value: 15.5%); type: functional
Jurkat [9] = assay: Cell cycle arrest in human Jurkat cells assessed as accumulation at S phase at 0.25 uM after 24 hrs by propidium iodide staining-based flow cytometry (reference value: 15.5%); type: functional
Jurkat [10] = assay: Induction of apoptosis in human Jurkat cells assessed as caspase-9 activation at 500 nM after 6 hrs by plate reader analysis; type: functional, cell-based
Method in brief: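 Jurkat cells were treated with 500 nM compound for 6 h and 24 h, then lysed. Lysates were incubated with pNA-conjugated substrates: Ac-DEVD (caspase-3), Ac-IETD (caspase-8) and LEHD (caspase-9). pNA release was read at 405 nm and normalized to Bradford protein. Results are expressed as fold increase over untreated control.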

Jurkat [11] = assay: Induction of ROS generation in human Jurkat cells at 500 nM after 24 hrs by HE/DCFH2-DA staining-based flow cytometry relative to control; type: functional, cell-based
Method in brief: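 Jurkat cells were exposed to 500 nM compound for 24 h, then loaded in HBSS with 2.5 µM hydroethidine or 0.1 µM H2DCFDA for 30 min at 37 °C. Flow cytometry used 488 nm excitation, with emission at 585 nm (HE) or 530 nm (DCF). Mean ± SEM of 3 experiments.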

[12] = molecular target: T1, DNA topoisomerase 1 (Homo sapiens) (UniProt P11387); assay: Inhibition of human DNA topoisomerase 1-mediated relaxation of supercoiled pBR322 plasmid DNA at 5 to 100 uM after 30 mins by agarose gel electrophoresis relative to untreated control
T1 sequence (whole entry): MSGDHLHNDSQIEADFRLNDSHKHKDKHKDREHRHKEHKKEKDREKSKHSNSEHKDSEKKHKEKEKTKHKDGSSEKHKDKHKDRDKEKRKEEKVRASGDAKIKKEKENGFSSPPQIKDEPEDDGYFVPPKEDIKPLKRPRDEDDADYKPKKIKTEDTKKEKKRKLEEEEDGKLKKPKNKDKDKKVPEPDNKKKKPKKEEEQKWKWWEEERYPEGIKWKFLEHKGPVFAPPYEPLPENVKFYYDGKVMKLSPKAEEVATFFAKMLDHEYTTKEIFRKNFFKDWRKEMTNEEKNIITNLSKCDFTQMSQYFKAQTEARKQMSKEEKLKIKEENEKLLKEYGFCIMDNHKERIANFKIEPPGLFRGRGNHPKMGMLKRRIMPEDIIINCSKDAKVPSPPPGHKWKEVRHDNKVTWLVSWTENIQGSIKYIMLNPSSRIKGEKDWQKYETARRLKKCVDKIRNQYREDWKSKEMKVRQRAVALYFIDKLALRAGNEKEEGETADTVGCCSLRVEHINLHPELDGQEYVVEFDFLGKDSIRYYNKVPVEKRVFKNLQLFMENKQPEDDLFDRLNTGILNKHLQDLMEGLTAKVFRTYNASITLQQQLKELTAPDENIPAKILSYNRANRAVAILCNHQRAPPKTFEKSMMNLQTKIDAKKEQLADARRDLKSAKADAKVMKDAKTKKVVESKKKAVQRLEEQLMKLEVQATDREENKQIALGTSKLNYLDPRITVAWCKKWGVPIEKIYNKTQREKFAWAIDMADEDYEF
Method in brief: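 Human topoisomerase I (10 units) was incubated with 0.250 µg supercoiled pBR322 and compound (5-100 µM) for 30 min at 37 °C. Buffer: 50 mM Tris-HCl pH 7.5, 50 mM KCl, 0.5 mM DTT, 10 mM MgCl2, 0.1 mM EDTA, 30 µg/mL BSA. Reactions were stopped with 1% SDS and proteinase K (50 µg/mL, 30 min). Samples ran on 0.8% agarose in TAE at 20 V overnight, then were post-stained with ethidium bromide.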

[13] = molecular target: T1, DNA topoisomerase 1 (Homo sapiens); assay: Inhibition of human DNA topoisomerase 1-mediated DNA single strand cleavage at 5 to 100 uM after 30 mins by agarose gel electrophoresis relative to untreated control
Method in brief: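 Reactions were set up as for relaxation: human topoisomerase I, 0.250 µg pBR322, compound 5-100 µM, 37 °C for 30 min, stopped with SDS/proteinase K. Samples were run on 0.8% agarose containing 0.5 µg/mL ethidium bromide, then destained in water, so that cleaved/nicked DNA could be detected under UV.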

Structure (SMILES) | GI50 (K562) | GI50 (HOP-62) | GI50 (NCI-H23) | GI50 (NCI-H522) | GI50 (HCC 2998) | GI50 [1] | GI50 [2] | GI50 [3] | GI50 [4] | GI50 (ACHN) | GI50 (Jurkat [5]) | GI50 (CCRF-CEM) | GI50 (LoVo [6]) | inhibition (LoVo [7]) | Activity (Jurkat [8]) | Activity (Jurkat [9]) | Activity (Jurkat [10]) | Activity (Jurkat [11]) | Activity [12] | Activity [13]
COc1ccc2c(c1)nnn1c3ncccc3c(N=O)c21 | 110 nM | 7510 nM | 5170 nM | 1250 nM | 7230 nM | 850 nM | 1110 nM | 1290 nM | 8020 nM | 94 nM | 90 nM | 220 nM | 1280 nM | Dose-dependent effect | 27.2% | 25.1% | Active | Active | Active | Active
O=Nc1c2cccnc2n2nnc3ccc(Cl)cc3c12 | 130 nM | 1440 nM | 1170 nM | 950 nM | 8400 nM | 2360 nM | 250 nM | 980 nM | 1380 nM | 330 nM |  |  |  |  |  |  |  |  |  | 
COc1cc2nnc3c4cccnc4[nH]c3c2cc1OC | 330 nM | 2260 nM | 2340 nM | 2050 nM | 1950 nM | 2490 nM | 1150 nM | 1600 nM | 2530 nM | 330 nM |  |  |  |  |  |  |  |  |  | 
COc1ccc2c(c1)nnc1c3cccnc3[nH]c21 | 220 nM | 5470 nM | 5500 nM | 1090 nM | 8230 nM | 910 nM | 960 nM | 1410 nM | 5720 nM | 200 nM | 90 nM | 650 nM | 3640 nM | Dose-dependent effect | 28.6% | 24.1% | Active | Active | Active | Active
COc1cc2nnn3c4ncccc4c(N=O)c3c2cc1OC | 210 nM | 1900 nM | 2220 nM | 4010 nM | 1000 nM | 2920 nM | 460 nM | 1910 nM | 2690 nM | 250 nM | 200 nM | 240 nM | 3890 nM | Dose-dependent effect | 24.7% | 15.4% | Active | Active | Active | Active
